Compound activity: PubChem, several laboratories
PG9 binder = PG9 antibody binding by small molecule; TR-FRET gp120-PG9 antibody binding; inhibition, % at 6.7 µM; 0.43% of 360,000 active; in the data active means inhibition above about 8.5%
Rev-erbA mod = modulates human Rev-erb alpha binding to DNA. P20393. Rev-erbα–FITC-DNA binding, fluorescence polarization, 90 min. activity, % at 10 µM. 0.79% of 370,000 active. AID 1259318;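 active means activity above about 14%, limit read from the data; passing the limit was not always enough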
MC4R barr agon = activates human MC4R beta-arrestin recruitment | AID 540308 | U2OS MC4R beta-arrestin complementation, luminescence; percent of melanotan II response, DMSO zero | P32245 | 0.98% of 360,000 active | activation, % at 8.9 µM;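 active means activation above a per-plate cutoff, the mean activation of sample wells on that plate plus 3 SD, cut at about 8% in these data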
MC4R antagonist = antagonists of human melanocortin 4 receptor (MC4R). P32245. MC4R-expressing cells, MTII-stimulated cAMP, LANCE TR-FRET. inhibition, % at 6.5 µM. 0.48% of 360,000 active. AID 540295;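 active means inhibition above its plate's cutoff, the mean of tested wells on that plate plus 3 SD, cut at about 29% in these data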
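Assay system: U2OS cells stably expressing human melanocortin 4 receptor (MC4R) / Dosing: 6.5 µM / Timing: compound 30 min, challenge 1 h, detection 1 h / Measured by: Eu-cAMP/anti-cAMP TR-FRET, emission 671 nm / Replicates: singlicate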
NTR1 ag = NTR1 (human) agonism | activation, % at 20 µM | NTR1-U2OS beta-arrestin-GFP spot imaging, agonist mode | AID 493036 | P30989 | 0.17% of 330,000 active;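 active means activation at or above 40% of the spot to cytoplasm intensity ratio, with at least 20 cells analyzed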
Target sequence (P30989 whole entry, looked up): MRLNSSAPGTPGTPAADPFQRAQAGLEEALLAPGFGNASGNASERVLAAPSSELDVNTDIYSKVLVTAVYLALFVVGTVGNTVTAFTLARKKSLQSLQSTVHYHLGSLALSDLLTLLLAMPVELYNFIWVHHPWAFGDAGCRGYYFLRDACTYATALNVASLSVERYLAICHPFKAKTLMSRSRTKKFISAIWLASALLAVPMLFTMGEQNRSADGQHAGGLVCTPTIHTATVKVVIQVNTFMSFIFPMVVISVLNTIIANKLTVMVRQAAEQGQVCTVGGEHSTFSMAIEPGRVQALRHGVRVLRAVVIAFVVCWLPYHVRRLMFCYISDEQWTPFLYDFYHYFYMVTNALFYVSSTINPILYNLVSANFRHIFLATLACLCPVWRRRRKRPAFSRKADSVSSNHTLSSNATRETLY
NR1D1 mod conf = Rev-erb alpha (human) modulation, hit confirmation; shares compounds with Rev-erbA mod; Rev-erb alpha FITC-DNA binding, fluorescence polarization, 90 min; activation, % at 25 µM; 61% of 3,000 active; AID 1259319;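 active means activation at or above a set limit, or at least 3 SD above the negative control mean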
RORg DNA counter = affects RORgamma DNA binding in a Rev-erb alpha counter-screen. AID 1259320. shares compounds with Rev-erbA mod. 8% of 910 active. purified RORgamma protein-FITC-DNA binding, fluorescence polarization. IC50, µM;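 active means Compounds whose fitted half-maximal concentration for disrupting protein-DNA binding is below 10 micromolar; the record names Rev-erb in its text, so the target is in doubt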
Hits are given with their value; – = inactive; · = no result given. Shown are actives, neighbours in structure and some others; about 2.5% of the full set was active somewhere.

SMILES	PG9 binder	Rev-erbA mod	MC4R barr agon	MC4R antagonist	NTR1 ag	NR1D1 mod conf	others
COC(=O)C1CN(C2CCCC2)CCS(=O)(=O)N1Cc1ccc(F)cc1 (stereo not drawn)	·	–	·	·	·	·
O=C(Nc1cnc2sccn2c1=O)c1ccc(Cl)cc1Cl	–	–	–	–	–	·
Cc1cc(C)c(C)c(S(=O)(=O)N2CCSCC2)c1C	–	19	–	–	–	–
O=C(c1cccc(I)c1)N1CCC(Oc2cccnc2)CC1	·	–	·	·	·	·
Cn1c(CNC(=O)C2CCCCC2)cc2ccccc21	–	–	–	–	–	·
Cc1cc(C)c(Cn2c3ccccc3c3cnn(CC(=O)NCc4ccccn4)c(=O)c32)c(C)c1	–	39	–	–	–	18
CC(C)(C)c1ccc(/C=N/NC(=O)c2ccccn2)cc1	–	–	–	–	–	·
C=CCN1C(=O)[C@@H](CC(=O)NCc2cccs2)[C@]2(C(=O)OCC)CCCCC/C=C/12	·	–	·	·	·	·
CN(CC(=O)Nc1ccc(F)cc1)C(=O)COC(=O)CNC(=O)c1sc2ccccc2c1Cl	–	23	–	–	–	–
Cc1ccc2nc(N3CCN(S(=O)(=O)c4ccc(C)c(Cl)c4)CC3)c(C#N)cc2c1	–	189	–	–	–	145	RORg DNA counter=–
c1ccc([C@@H]2CCNC[C@H]2COc2ccc3c(c2)OCO3)cc1	·	–	·	·	·	·
O=C(NCc1cccs1)C1CCN(S(=O)(=O)c2ccc([N+](=O)[O-])cc2)CC1	·	–	·	·	·	·
Cc1ccc(N=Nc2ccc(O)c3ncccc23)cc1C	–	–	–	–	–	·
S=c1[nH]nc(-c2cc(-c3ccccc3)n[nH]2)n1N=Cc1c[nH]c2ccccc12	·	–	·	·	·	·
O=c1[nH]cnc2c1sc1nc(-c3ccccc3)c3c(c12)CCCC3	–	18	–	–	–	–
COc1ccccc1N1CCN(S(=O)(=O)c2ccc3c(c2)n(C)c(=O)c(=O)n3C)CC1	·	–	·	·	·	·
Cc1n[nH]c(=S)n(NC(=O)CC(=O)Nn2c(=S)[nH]nc(C)c2=O)c1=O	–	16	–	–	–	–
CC(C)CC(=O)C1CCCN(C(=O)c2ccc3oc(Cc4ccccc4)nc3c2)C1 (stereo not drawn)	–	–	–	–	–	·
COC(=O)c1ccc(N/C=C\C(=O)c2ccc3c(c2)OCO3)cc1	–	118	–	–	–	44	RORg DNA counter=–
Cc1cc(Cl)ccc1Oc1ncc(-c2ccc(Cl)cc2)cn1	–	24	–	–	–	18
CC(=O)c1ccccc1NC(=O)c1cc(S(=O)(=O)N2CCOCC2)ccc1N1CCCC1	–	144	–	–	–	145	RORg DNA counter=–
CCN(CC(=O)NCc1ccc(Cl)cc1)C(=O)c1ccc2cc(OC)ccc2c1	–	105	–	–	–	102	RORg DNA counter=–
Cc1cccc(-c2nc3c(c(=O)c4ccccc4n3C)c(=O)n2-c2ccccc2)c1	–	40	–	–	–	29
C/C(=N\OC(=O)c1ccc(Br)cc1)c1ccccn1	–	–	–	–	–	·
COc1ccc(-c2cscc2N)cc1	–	–	·	·	·	·
SMILES	PG9 binder	Rev-erbA mod	MC4R barr agon	MC4R antagonist	NTR1 ag	NR1D1 mod conf	others
CCCCNC(=O)c1nn2c(C(F)(F)F)cc(-c3ccc(OC)cc3)nc2c1Br	–	48	–	–	–	–
COc1ccc(C)cc1NC(=O)c1cc2c(=O)n3ccccc3nc2n1C	–	23	–	–	–	55	RORg DNA counter=–
COC(=O)[C@]1(C#N)CC(=O)N(Cc2ccc(Cl)cc2)[C@@H]1c1ccc(OC)cc1	·	–	·	·	·	·
O=c1cc(CSc2nc(NCc3ccccc3)c3ccccc3n2)nc2ccc(Cl)cn12	–	–	–	–	–	·
C=CCNC(=O)CN(C(=O)Cc1cccc(OC(F)(F)F)c1)c1cccc(Br)c1	·	–	·	·	·	·
Cc1ccc2nsnc2c1NC(=O)Cc1ccc(Cl)cc1	–	51	–	–	–	–
O=C(Nc1cc([N+](=O)[O-])ccc1O)NC1CCS(=O)(=O)C1 (stereo not drawn)	–	16	–	–	–	15
CC1=CC(=C(C#N)C#N)C=C(C)N1CCN1CCN(C(=O)Nc2ccc(Cl)c(Cl)c2)CC1	–	41	–	–	–	26
Cc1ccc(-c2nc3cc(Br)cnc3nc2-c2ccc(C)cc2)cc1	–	26	–	–	–	–
COc1ccc(Cl)cc1NC(=O)c1cnc2sccn2c1=O	–	33	–	–	–	32
O=C(Nc1ccc(F)cc1)OCc1cn(Cc2ccccc2Cl)nn1	·	–	·	·	·	·
O=C(COC(=O)c1ccc(S(=O)(=O)N2CCCC2)cc1)Nc1cccc(Br)c1	–	–	–	–	–	·
Cc1ccc2nc(N3CCN(C)CC3)c(C#N)cc2c1	–	–	–	–	–	·
O=C1CCC[C@H]2[C@@H](Cc3ccccc3)[C@@H](O)CC[C@]23CCCN13	·	–	·	·	·	·
Cc1ccc(C)c(NS(=O)(=O)c2ccc3oc(=O)ccc3c2)c1	–	–	–	–	–	·
Cc1cc(C)c(N=C2SCC(=O)N2Cc2ccco2)c(C)c1	–	43	–	–	–	37	RORg DNA counter=–
CCOC(=O)N/N=C/c1cn(Cc2ccc(F)cc2)c2ccccc12	–	–	–	–	–	·
Cc1cccc(NC(=O)Nc2ccc(C#N)cc2)n1	–	–	–	–	–	·
Cc1ccc(CN2CC(=O)N3[C@H]4c5ccccc5OC[C@@H]4[C@H](c4ccccc4)[C@]3(C)C2=O)cc1	–	–	–	–	–	·
CCOc1ccc(C=Nn2c(-c3cccc(OC(C)C)c3)n[nH]c2=S)cc1	·	–	·	·	·	·
CCc1ccc(-n2ncc(Cl)c(Oc3ccc(OC)cc3)c2=O)cc1	·	–	·	·	·	·
COc1ccc2c(C)cc(SCC(=O)Nc3cccnc3Cl)nc2c1	–	59	–	–	–	69	RORg DNA counter=–
COC(=O)[C@]12C[C@H](CC(=O)N3CCN(C(=O)C4CC4)CC3)C(=O)N(CCc3ccc(OC)c(OC)c3)C1=C[C@H](C1CCCC1)O[C@@H]2C	·	–	·	·	·	·
COc1ccc(/C=C(\C#N)C(=O)Nc2cccnc2)cc1	–	–	–	–	–	·
COc1ccc(C(=O)N2CCC[C@@H]2C(=O)N2CCC[C@@H]2C(=O)NCc2ccccc2)cc1F	–	–	·	·	·	·
COc1ccc(C(N)c2csc(Nc3cc(Oc4ccccc4)ncn3)n2)cc1 (stereo not drawn)	–	–	–	–	·	·
O=C1/C(=C/c2ccc(N3CCCC3)cc2)NC(=S)N1C1CC1	–	27	–	–	–	27
Cc1c(C)c2ccc(OCC(=O)Nc3ccc(S(N)(=O)=O)cc3)c(C)c2oc1=O	–	25	–	–	–	–
C[C@H]1COc2cc(Br)ccc2S(=O)(=O)N1Cc1cn(Cc2ccccc2)nn1	·	–	·	·	·	·
